# Bioassay records deposited in PubChem BioAssay by The Scripps Research Institute Molecular Screening Center.
# CHO parental Ca = counter-screen for OX1R antagonists: effect in parental CHO cells. parental CHO-K1, ATP-induced calcium, Fluo-8 fluorescence. inhibition, % at 5.6 µM. 0.63% of 330,000 active. AID 463079;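 active = inhibition above that plate's mean sample inhibition plus 3 SD, cut at about 26% in these data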
#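 Test system: parental CHO cells; detection: calcium-sensitive Fluo-8 fluorescence; evaluation: percent inhibition of calcium signal; also added: ATP as calcium-mobilizing challenge; repeats: one well per compound; control set: ATP-challenged DMSO wells low, unchallenged DMSO wells high; compound: single nominal dose of 5.6 µM per compound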
# GPR7 antag = blocks human GPR7 receptor signaling; P48145; GPR7-expressing cells, fluorescence antagonist assay; inhibition, % at 4.4 µM; 1.1% of 290,000 active; in the data active = inhibition above about 16%, passing the limit was not always enough;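 note: cells stimulated with the agonist NPW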
# Target sequence (P48145 whole entry, looked up): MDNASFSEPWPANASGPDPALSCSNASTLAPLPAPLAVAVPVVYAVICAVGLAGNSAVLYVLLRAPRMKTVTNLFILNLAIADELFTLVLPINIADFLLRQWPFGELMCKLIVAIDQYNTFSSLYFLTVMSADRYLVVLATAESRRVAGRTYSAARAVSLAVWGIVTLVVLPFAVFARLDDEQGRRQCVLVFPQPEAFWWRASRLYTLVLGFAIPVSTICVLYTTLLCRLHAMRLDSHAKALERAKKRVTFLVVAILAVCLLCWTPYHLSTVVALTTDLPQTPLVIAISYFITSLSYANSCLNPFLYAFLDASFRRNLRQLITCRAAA
# TAAR1 antagonist = antagonists of human TAAR1. Q96RJ0. CHO RD-HGA16 TAAR1, Fluo-8 calcium fluorescence, antagonist. inhibition, % at 3 µM. 1.5% of 360,000 active. AID 624466;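 active = inhibition above a per-plate cutoff, the mean inhibition of test compounds on that plate plus 3 SD, cut at about 49% in these data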
#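 System: CHO RD-HGA16 cells bearing hTAAR1. Reagent: EC80 β-phenethylamine stimulus. Schedule: seeding 17-24 h prior, 75-min 37 °C, 30-min RT dye loading. Signal: Fluo-8 intracellular calcium dye fluorescence, real-time kinetic reads. Read-out: % inhibition from peak post-agonist over basal fluorescence ratio. Benchmarks: vehicle wells and EC80 agonist wells. Replicates: n of 1.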
# OX1R antag-1 = blocks the human orexin 1 receptor | OX1R-expressing cells, FRET antagonist read-out | 1.8% of 330,000 active | O43613 | inhibition, % at 6.6 µM; in the data active = inhibition mostly above about 38%, no sharp cut-off; inactive = mostly below about 40%
# OX1R antag-2 = antagonists of human orexin 1 receptor; inhibition, % at 5 µM; CHO/OX1R cells, Fluo-8 calcium fluorescence, orexin A; AID 434989; 0.43% of 330,000 active;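 active = inhibition above its plate's threshold, mean inhibition of all tested compounds on the plate plus 3 SD, cut at about 37% in these data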
# TAAR1 ag = agonists of human TAAR1 | CHO RD-HGA16 TAAR1, Fluo-8 calcium fluorescence; vehicle wells 0%, saturating PEA agonist 100% | Q96RJ0 | AID 624467 | activation, % at 3 µM | 0.99% of 360,000 active;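 active = activation above the mean activation of all test compounds in the run plus 3 SD, cut at about 38% in these data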
#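 System: CHO-derived RD-HGA16 cells with stable Gα16 and human TAAR1 / Times: 17-24 h plating, Fluo-8 75 min 37 °C, 30 min RT / Technique: calcium-sensitive Fluo-8 signal, excitation 470-495, emission 515-575 nm / Measure: % activation relative to PEA EC100 response / Benchmarks: DMSO and PEA EC100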
# GPR7 antag conf = confirmation of human GPR7 antagonists; GPR7-expressing cells, calcium fluorescence antagonist mode; shares compounds with GPR7 antag; 52% of 2,400 active; inhibition, % at 4.4 µM; in the data active = inhibition above about 24%;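 note: stimulated with the GPR7 agonist NPW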
# MCHR1 antag = MCHR1 (human) antagonism in GPR7 counter-screen. AID 2148. inhibition, % at 4.4 µM. MCHR1-expressing cells, fluorescence antagonist assay. shares compounds with GPR7 antag. 62% of 2,400 active; in the data active = inhibition above about 22%
# A number is an active result; n = inactive; x = not tested or not shown. Rows were chosen to be rich in hits. Some 4.6% of all compounds tested hit in one or more screens of this group.
SMILES,CHO parental Ca,GPR7 antag,TAAR1 antagonist,OX1R antag-1,OX1R antag-2,TAAR1 ag,GPR7 antag conf,MCHR1 antag
C=CCNc1oc(COc2ccc(C)cc2)nc1C#N,n,24.2,n,n,n,n,n,n
COc1ccc(CCNC(=O)c2ccc3c(c2)OCCO3)cc1,n,27.5,n,n,n,n,n,n
Cc1cc(O)c(C(C)C)cc1C1(c2cc(C(C)C)c(O)cc2C)OC(=O)c2ccccc21,n,n,n,n,n,n,n,n
C[C@H]1CN([C@@H](C)CO)S(=O)(=O)c2ccc(C#CC3(O)CCCC3)cc2O[C@@H]1CN(C)C(=O)Cc1cccnc1,x,x,n,x,x,n,x,x
COc1ccccc1C1(O)CCN(CC(=O)Nc2c(C)nn(C)c2C)CC1,n,27.3,n,n,n,n,n,n
CCOC(=O)/C(=C\c1ccc(Cl)cc1)c1nc2sc(C)c(C)c2c(=O)[nH]1,n,n,92,n,n,n,x,x
O=C(Nc1ccc(S(=O)(=O)N2CCCCC2)cc1)c1ccc(CN2CCc3ccccc3C2)cc1,46.9,25.2,n,n,n,n,48.8,56.9
CN(C(=O)[C@@H](Cc1ccccc1)NC(=O)[C@H]1O[C@@H](n2cnc3c(=O)[nH]c(N)nc32)[C@H](O)[C@@H]1O)C1CCCCC1,x,x,n,x,x,n,x,x
CCOC(=O)CNC(=S)N(CCCN1CCCCC1)Cc1cccs1,n,35.2,n,n,n,n,n,n
O=C(/C=C/[C@H]1O[C@@H](n2cnc3c(NC(=O)c4ccccc4)ncnc32)[C@H](O)[C@@H]1O)NCCCN1CCCC1=O,x,x,n,x,x,n,x,x
COc1ccc([N+](=O)[O-])cc1N(CC(O)CN(CC(C)C)CC(C)C)S(=O)(=O)c1ccccc1 (configuration not stated),n,34.3,n,n,n,n,45.1,54.5
C[C@@H]1CN(c2ccc(N3CCNC[C@H]3C)cc2C#N)C[C@H](C)O1,x,x,n,x,x,n,x,x
CS(=O)(=O)N(CC(=O)N1CCN(Cc2ccc3c(c2)OCO3)CC1)Cc1ccc(Cl)cc1,n,24.8,n,n,n,n,38.4,55.9
Cc1cc(Cl)c(S(=O)(=O)N2CCCCCC2)cc1OCC(=O)NC1CCCCC1,78.2,31.5,n,n,n,n,61.3,58.2
Cc1sc(NC(=O)c2ccco2)c(CN2CCN(c3ccccn3)CC2)c1C,n,31.9,x,n,n,x,n,48.8
CC1CN/C(=C\C(=O)c2ccccc2)C(=O)N1 (configuration not stated),n,30,n,n,n,n,n,n
N#Cc1nc(COc2ccc(-c3ccccc3)cc2)oc1NCCCN1CCOCC1,n,23.8,n,n,n,n,41.0,56.1
O=C(NC1CCSc2ccccc21)c1cccc(Br)c1 (configuration not stated),n,27,n,n,n,n,n,n
COc1cccc(NC(=O)C2CCCN(S(=O)(=O)c3cccc4cccnc34)C2)c1 (configuration not stated),n,n,n,55,n,n,x,x
N#C/C(=C\c1ccccc1)C(=O)NCc1ccc(F)cc1,n,22.5,n,n,n,n,43.3,46.7
O=C(NC1CCCCCCC1)C1c2ccccc2C(=O)N1Cc1ccco1 (configuration not stated),n,39.4,n,n,n,n,25.3,n
Clc1ccc2[nH]c3c(NCC4CCCO4)ncnc3c2c1 (configuration not stated),38.2,37.8,53.9,124.0,n,n,n,62.1
O=C(N/N=C/c1ccc(F)cc1)c1ccc(OCc2ccccc2)cc1,n,n,n,n,n,n,x,x
Cc1ccc(C(=O)N(C)[C@H]2C[C@H]3c4[nH]c5c(-c6ccccc6)cccc5c4CCN3C(=O)[C@H]2[C@H](C)O)cc1,x,x,n,x,x,n,x,x
O=C(NC1CCCC1)c1nc(-c2c(F)cccc2F)oc1-c1ccccc1,x,x,n,x,x,n,x,x
SMILES,CHO parental Ca,GPR7 antag,TAAR1 antagonist,OX1R antag-1,OX1R antag-2,TAAR1 ag,GPR7 antag conf,MCHR1 antag
CC1CN(S(=O)(=O)c2ccc(NC(=O)c3cc(-c4ccccc4O)n[nH]3)cc2)CC(C)O1 (configuration not stated),n,n,n,n,n,n,x,x
Cc1cnc(CNC(=O)c2ccc3oc(Cc4ccc(Cl)cc4)nc3c2)cn1,n,23,n,n,n,n,n,n
CCc1ccc2nc(N(CCCN(C)C)C(=O)c3ccc(S(=O)(=O)N(C)C4CCCCC4)cc3)sc2c1,n,35.7,51.0,n,n,38.6,56.4,54.4
COc1ccccc1N1CCN(CC(=O)Nc2ccc(C)c(F)c2)CC1,n,26.5,n,n,n,n,n,n
Cc1ccc(C(=O)Nc2ccc(S(=O)(=O)N3CCN(C)CC3)cc2)cc1,n,45.0,n,n,n,n,n,n
Cc1nn(Cc2ccc(F)cc2)c(C)c1NC(=O)c1cnn2c1NC(c1ccccc1)CC2C(F)(F)F (configuration not stated),n,23,x,n,n,x,n,n
CC(C)C[C@@H](NC(=O)OC(C)(C)C)C(=O)N1O[C@]23C=C[C@]14C[C@@H](O)CC[C@]4(C)C2CC[C@]1(C)[C@@H]([C@H](C)/C=C/[C@H](C)C(C)C)CC[C@H]13 (some centres not stated),x,x,n,x,x,n,x,x
COc1ccc(NC(=O)C2Cc3c(-c4cccc(C(C)=O)c4)ccnc3O2)cc1 (configuration not stated),x,x,n,x,x,n,x,x
